Bounds are passed on as bounds.

One assay concerns the target T1, Caspase-3 (Homo sapiens, UniProt P42574).
T1 sequence (P42574 whole entry): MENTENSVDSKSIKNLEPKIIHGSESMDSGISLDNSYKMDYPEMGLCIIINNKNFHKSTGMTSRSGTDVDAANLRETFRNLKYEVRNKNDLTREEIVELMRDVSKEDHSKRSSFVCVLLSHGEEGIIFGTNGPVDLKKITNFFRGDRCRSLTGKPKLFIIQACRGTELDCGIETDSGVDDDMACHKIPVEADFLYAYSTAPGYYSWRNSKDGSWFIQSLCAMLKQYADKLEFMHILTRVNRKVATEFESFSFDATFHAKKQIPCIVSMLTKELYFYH
Briefly: Inhibition of human recombinant caspase 3 assessed as decrease in AMC release using Ac-Asp-Glu-Val-Asp-AMC as substrate preincubated with enzyme for 10 mins prior to substrate addition measured after 10 mins by fluorescence microplate analysis. A digest of the protocol:
(§1)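 Recombinant human caspase at 0.5 units per assay (defined as 500 pmol substrate converted in 60 min), diluted in reaction buffer. Compounds in DMSO, tested at final concentrations from 500 µM down to 5 pM in tenfold steps. Enzyme and compound pre-incubated for 10 min at 37 °C. AMC peptide substrate then added to a final 10 µM and reacted for 10 min. IC50 obtained by nonlinear regression.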

Another assay deals with T2, Caspase-6 (Homo sapiens, UniProt P55212).
T2 sequence (P55212 whole entry): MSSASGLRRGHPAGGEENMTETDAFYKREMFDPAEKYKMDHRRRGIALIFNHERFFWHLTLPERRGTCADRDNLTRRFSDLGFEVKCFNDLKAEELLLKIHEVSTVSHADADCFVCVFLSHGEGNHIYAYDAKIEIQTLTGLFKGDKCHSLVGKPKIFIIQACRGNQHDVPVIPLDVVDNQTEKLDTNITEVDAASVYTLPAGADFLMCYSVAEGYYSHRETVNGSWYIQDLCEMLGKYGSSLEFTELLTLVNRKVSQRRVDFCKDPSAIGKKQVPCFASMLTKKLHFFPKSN
Briefly: Inhibition of human recombinant caspase 6 assessed as decrease in AMC release using Ac-Val-Glu-Ile-Asp-AMC as substrate preincubated with enzyme for 10 mins prior to substrate addition measured after 10 mins by fluorescence microplate analysis. In outline:
as §1

In the next assay the target is T3, Caspase-7 (Homo sapiens, UniProt P55210).
T3 sequence (P55210 whole entry): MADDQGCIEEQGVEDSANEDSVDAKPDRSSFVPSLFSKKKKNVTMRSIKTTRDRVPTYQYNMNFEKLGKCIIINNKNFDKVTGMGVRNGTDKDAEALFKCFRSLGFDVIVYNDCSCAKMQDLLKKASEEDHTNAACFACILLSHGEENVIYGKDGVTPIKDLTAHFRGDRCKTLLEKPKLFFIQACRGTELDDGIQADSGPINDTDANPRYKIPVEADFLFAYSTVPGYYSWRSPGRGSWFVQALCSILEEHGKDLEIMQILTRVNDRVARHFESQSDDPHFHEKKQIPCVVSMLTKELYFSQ
In words: Inhibition of human recombinant caspase 7 assessed as decrease in AMC release using Ac-Asp-Glu-Val-Asp-AMC as substrate preincubated with enzyme for 10 mins prior to substrate addition measured after 10 mins by fluorescence microplate analysis. In outline: as §1

The target of another assay is T4, Caspase-1 (Homo sapiens, UniProt P29466).
T4 sequence (P29466 whole entry): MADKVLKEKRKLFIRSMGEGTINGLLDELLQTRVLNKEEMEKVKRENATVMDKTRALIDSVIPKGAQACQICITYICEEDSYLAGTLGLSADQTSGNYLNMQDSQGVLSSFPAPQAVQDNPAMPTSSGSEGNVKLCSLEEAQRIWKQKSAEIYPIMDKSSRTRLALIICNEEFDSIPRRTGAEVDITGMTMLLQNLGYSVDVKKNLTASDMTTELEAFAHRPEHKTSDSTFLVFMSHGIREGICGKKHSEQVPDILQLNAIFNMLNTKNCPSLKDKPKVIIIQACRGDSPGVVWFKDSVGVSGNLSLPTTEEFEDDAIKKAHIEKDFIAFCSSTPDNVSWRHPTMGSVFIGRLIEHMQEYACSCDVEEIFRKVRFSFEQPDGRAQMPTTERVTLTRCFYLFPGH
In words: Inhibition of human recombinant caspase 1 assessed as decrease in AMC release using Ac-Tyr-Val-Ala-Asp-AMC as substrate preincubated with enzyme for 10 mins prior to substrate addition measured after 10 mins by fluorescence microplate analysis. In outline:
as §1

Turning to `O=C1Nc2ccc(S(=O)(=O)N3CCC[C@H]3COCC(F)(F)F)cc2C1=O`, the IC50 was 1.06 µM at Caspase-3, above 500 µM at Caspase-6, 1.42 µM on Caspase-7 and 14.7 µM at Caspase-1.
On the same counts, the results for `COCC[C@@H]1CCCN1S(=O)(=O)c1ccc2c(c1)C(=O)C(=O)N2CCCCF` are 0.0923 µM, 1.03 µM, 0.0123 µM and 7.34 µM.
On the same counts, the results for `COCCCC1CCCN1S(=O)(=O)c1ccc2c(c1)C(=O)C(=O)N2CCCCF` (racemic) are 0.184 µM, above 500 µM, 0.0337 µM and above 500 µM.
On the same counts, the results for `CCCCN1C(=O)C(=O)c2cc(S(=O)(=O)N3CCC[C@H]3COCC(F)(F)F)ccc21` are 0.0468 µM, above 500 µM, 0.00747 µM and 25.9 µM.
Take `CCCCN1C(=O)C(=O)c2cc(S(=O)(=O)N3CCCC3CCCOC)ccc21` (racemic): the IC50 is 0.17 µM on Caspase-3, above 500 µM at Caspase-6, 0.515 µM at Caspase-7 and above 500 µM at Caspase-1.
As to `CCCCN1C(=O)C(=O)c2cc(S(=O)(=O)N3CCC[C@H]3COCCF)ccc21`, the IC50 is 0.00479 µM at Caspase-3, above 500 µM on Caspase-6, 0.0396 µM on Caspase-7 and 24.7 µM at Caspase-1.
On the same counts, the results for `CCOC[C@@H]1CCCN1S(=O)(=O)c1ccc2c(c1)C(=O)C(=O)N2` are 1.12 µM, above 500 µM, 0.0132 µM and above 500 µM.
On the same counts, the results for `O=C1C(=O)N(CCCCF)c2ccc(S(=O)(=O)N3CCC[C@H]3COCCF)cc21` are 0.0743 µM, above 500 µM, 0.00968 µM and 45.8 µM.
`CCOC[C@@H]1CCCN1S(=O)(=O)c1ccc2c(c1)C(=O)C(=O)N2CCCCF`: the IC50 was 0.365 µM at Caspase-3, above 500 µM on Caspase-6, 0.218 µM at Caspase-7 and above 500 µM on Caspase-1.
In the case of `O=C1Nc2ccc(S(=O)(=O)N3CCC[C@H]3COCCF)cc2C1=O`, the IC50 was 0.346 µM at Caspase-3, above 500 µM at Caspase-6, 1.33 µM at Caspase-7 and 18.4 µM on Caspase-1.
With `O=C1C(=O)N(CCCCF)c2ccc(S(=O)(=O)N3CCC[C@H]3COCC(F)(F)F)cc21`, the IC50 on Caspase-3 is 0.149 µM; at Caspase-6, above 500 µM; at Caspase-7, 0.265 µM; at Caspase-1, 30.7 µM.
Turning to `CCCCN1C(=O)C(=O)c2cc(S(=O)(=O)N3CCC[C@H]3CCOC)ccc21`, the IC50 at Caspase-3 was 0.0943 µM; at Caspase-6 it was above 500 µM; on Caspase-7, 0.0246 µM; on Caspase-1, 15.5 µM.
`CCCCN1C(=O)C(=O)c2cc(S(=O)(=O)N3CCC[C@H]3COCC)ccc21`: the IC50 came out at 0.0256 µM on Caspase-3, 2.61 µM on Caspase-6, 0.0646 µM at Caspase-7 and 18.4 µM at Caspase-1.
On the same counts, the results for `COCC[C@@H]1CCCN1S(=O)(=O)c1ccc2c(c1)C(=O)C(=O)N2` are 0.349 µM, above 500 µM, 0.54 µM and 12.1 µM.
On the same counts, the results for `COCCCC1CCCN1S(=O)(=O)c1ccc2c(c1)C(=O)C(=O)N2` (racemic) are 1.58 µM, above 500 µM, 0.125 µM and 11.6 µM.
